LANA-nucl inh: LANA-nucleosome interaction inhibition | 51,000 compounds, 0.3% hits | z-score (no concentration beside the values) | FITC-LANA1-23 / chicken nucleosome fluorescence polarization; stronger effect = lower value;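 active means both repeat wells score below -2 in polarization z-score versus plate sample wells, excluding overly bright wells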
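Assay system: FITC-LANA peptide and chicken nucleosomes; input: 240 nM purified chicken nucleosomes (480 nM peptide binding sites), final; also added: 50 nM FITC-LANA1-23 probe; medium: TEN-BT buffer, pH 7.5; doses: pin-transferred compound, 100 nL; times: 10–45 min, room temperature; technique: fluorescence polarization; replication: duplicates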
BasE inh: BasE siderophore biosynthesis inhibition | inhibition, % (test concentration not listed) | AID 485350 | purified BasE, fluorescence polarization binding displacement | 84,000 compounds, 0.1% hits; in the data active means inhibition above about 25%, passing the limit was not always enough;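 further: 0% = negative plate control signal and 100% = positive plate control signal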
An asterisk follows results filed as active; · = no result shown; ! = not active in a repeat. Only a selection was taken, and hits are over-represented in it overall.

SMILES | LANA-nucl inh | BasE inh
CN1CCc2cc3c(c4c2C1Cc1ccccc1-4)OCO3 (stereo not given) | -3.2* | 22
N#CCN1CCN(Cc2ccccc2)CC1 | · | 2
C1CCN2CC3C(CC2C1)CN1CCCCC31 (stereo not given) | 0.37 | 0
CN1/C(=C2\C=NN(C)P2(=S)N2CCCC2)C(C)(C)c2ccccc21 (stereo not given) | · | 0
CC[C@@]1(O)C[C@H](O[C@H]2C[C@H](N(C)C)[C@H](O)[C@H](C)O2)c2c(cc3c(c2O)C(=O)c2c(O)ccc(O)c2C3=O)[C@H]1C(=O)OC | -2.8* | 5
CN1CCN(c2ccc(N)cc2)CC1 | · | 0
COc1ccccc1N1CCN(CCCCNC(=O)c2ccco2)CC1 | -1.2 | 0
CN1C(=O)/C(=C/c2ccc(I)o2)C(=O)NC1=S | 0.57 | 41*
O=S(=O)(c1ccc(O)cc1)c1ccc(O)cc1 | · | 66*
Cc1ccc(C=C(C#N)C#N)o1 | -0.56 | 4
CC12NC(=O)CN1CCc1ccccc12 (stereo not given) | -0.11 | 5
CCOc1cc(C=C2C(=O)NC(=O)NC2=O)cc(Cl)c1O | -2.4* | 1
CCCC(C)c1c(O)n(CC)c(=S)[nH]c1=O (stereo not given) | -0.023 | -2
C=CCN1C(=O)/C(=C/c2ccco2)C(=O)NC1=S | 0.37 | 9
CCOc1cc(C=C2C(=O)N(C)C(=S)N(C)C2=O)ccc1OC(C)C(=O)O (stereo not given) | 0.22 | 2
CC[C@@]1(O)C(=O)OCc2c1cc1n(c2=O)Cc2cc3c(O)cccc3nc2-1 | -3.1*! | 9
CCN1CCC2(CC1)N=C(c1ccccc1)C(=S)N2 | 1.5 | -1
O=C1NC(=O)C(=CC2CC=CCC2)C(=O)N1 (stereo not given) | · | 1
CC(C)c1ccc(O)cc1 | · | 10
O=C1NC(=O)N(CCC2=CCCCC2)C(=O)/C1=C/c1cnc(-c2ccccc2)nc1 | -0.21 | 2
N#Cc1c(N)[n+]([O-])c2ccccc2[n+]1[O-] | -8.3* | 1
